Experimental findings from ChEMBL document CHEMBL4325904 (Eur J Med Chem, 2019) are described below.

Structures are written as SMILES. The source made the active and inactive calls. The calls are words filed in the database; no cut-off is given here.

Series [1] in a line: Drug uptake in human A549 cells lysosome at 1 uM after 2 hrs by Lyso-tracker red-based inverted light fluorescence confocal microscopic analysis. To be noted: a549, 2 h.
The nature of series [2]: Drug uptake in human A549 cells cytoplasm at 1 uM after 2 hrs by naphthalimide dye-based inverted light fluorescence confocal microscopic analysis. Type of series: ADME, subcellular. To be noted: a549, 2 h. The method, boiled down:
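A549 cells incubated 2 hours with compound at 1 µM; intracellular distribution imaged by confocal microscopy with 405 nm laser excitation, emission collected at 460–560 nm.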

A further series concerns the target T1, Histone deacetylase 11 (Homo sapiens, UniProt Q96DB2).
T1 sequence (Q96DB2 whole entry): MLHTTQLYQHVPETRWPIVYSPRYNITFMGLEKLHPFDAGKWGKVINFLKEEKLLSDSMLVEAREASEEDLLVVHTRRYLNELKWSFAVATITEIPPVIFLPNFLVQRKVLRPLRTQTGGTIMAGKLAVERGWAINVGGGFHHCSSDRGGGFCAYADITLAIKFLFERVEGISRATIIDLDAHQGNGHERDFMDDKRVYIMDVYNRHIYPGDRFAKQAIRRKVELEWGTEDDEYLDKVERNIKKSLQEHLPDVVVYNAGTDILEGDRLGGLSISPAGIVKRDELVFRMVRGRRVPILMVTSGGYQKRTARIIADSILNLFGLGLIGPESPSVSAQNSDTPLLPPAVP
Briefly: Inhibition of recombinant C-terminal His-tagged human HDAC11 (1 to 347 residues) expressed in Baculovirus infected insect cells using RHKK-Ac as substrate by fluorimetric assay.

The target of the next series is Histone deacetylase 1 (Homo sapiens, UniProt Q13547). Briefly: Inhibition of recombinant full length C-terminal FLAG/His-tagged human HDAC1 (1 to 482 residues) expressed in sf21 cells using RHK-K(Ac)-AMC as substrate by fluorimetric assay.
The target in series [3] is Histone deacetylase 3/Nuclear receptor corepressor 2 (HDAC3/NCoR2) (Homo sapiens, UniProt O15379). The class given is cell-based.
The target of the next series is T2, Histone deacetylase 8 (Homo sapiens, UniProt Q9BY41).
T2 sequence (Q9BY41 whole entry): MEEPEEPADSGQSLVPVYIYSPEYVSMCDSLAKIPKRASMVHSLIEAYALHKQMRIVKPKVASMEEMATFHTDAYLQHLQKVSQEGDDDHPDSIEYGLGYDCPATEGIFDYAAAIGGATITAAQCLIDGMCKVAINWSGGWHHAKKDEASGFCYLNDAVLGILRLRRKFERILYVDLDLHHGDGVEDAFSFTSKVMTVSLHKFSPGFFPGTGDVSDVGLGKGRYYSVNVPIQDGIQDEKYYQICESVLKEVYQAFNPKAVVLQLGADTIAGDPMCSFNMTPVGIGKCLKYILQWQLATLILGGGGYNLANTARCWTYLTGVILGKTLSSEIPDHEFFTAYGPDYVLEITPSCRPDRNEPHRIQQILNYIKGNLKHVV
Briefly: Inhibition of recombinant C-terminal His-tagged human HDAC8 (1 to 377 residues) expressed in Baculovirus infected insect cells using RHK-K(Ac)-AMC as substrate by fluorimetric assay.

The next series concerns Kasumi 1. Briefly: Antiproliferative activity against human Kasumi-1 cells after 72 hrs by resazurin dye-based assay. Type of series: functional, cell-based. The following applies: Kasumi 1, 72 h. In outline:
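KASUMI-1 cells incubated with compounds for 72 hr; viability read with resazurin reagent. IC50 taken as the mean of three experiments, each run in duplicate.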

The nature of series [4]: Drug uptake in human A549 cells lysosome at 1 uM after 2 hrs by naphthalimide/Lysotracker Deep Red dye-based inverted light fluorescence confocal microscopic analysis. Type of series: ADME, subcellular. The following applies: a549, 2 h.
In series [5] the target is T3, Protein deacetylase HDAC6 (Homo sapiens, UniProt Q9UBN7).
T3 sequence (Q9UBN7 whole entry): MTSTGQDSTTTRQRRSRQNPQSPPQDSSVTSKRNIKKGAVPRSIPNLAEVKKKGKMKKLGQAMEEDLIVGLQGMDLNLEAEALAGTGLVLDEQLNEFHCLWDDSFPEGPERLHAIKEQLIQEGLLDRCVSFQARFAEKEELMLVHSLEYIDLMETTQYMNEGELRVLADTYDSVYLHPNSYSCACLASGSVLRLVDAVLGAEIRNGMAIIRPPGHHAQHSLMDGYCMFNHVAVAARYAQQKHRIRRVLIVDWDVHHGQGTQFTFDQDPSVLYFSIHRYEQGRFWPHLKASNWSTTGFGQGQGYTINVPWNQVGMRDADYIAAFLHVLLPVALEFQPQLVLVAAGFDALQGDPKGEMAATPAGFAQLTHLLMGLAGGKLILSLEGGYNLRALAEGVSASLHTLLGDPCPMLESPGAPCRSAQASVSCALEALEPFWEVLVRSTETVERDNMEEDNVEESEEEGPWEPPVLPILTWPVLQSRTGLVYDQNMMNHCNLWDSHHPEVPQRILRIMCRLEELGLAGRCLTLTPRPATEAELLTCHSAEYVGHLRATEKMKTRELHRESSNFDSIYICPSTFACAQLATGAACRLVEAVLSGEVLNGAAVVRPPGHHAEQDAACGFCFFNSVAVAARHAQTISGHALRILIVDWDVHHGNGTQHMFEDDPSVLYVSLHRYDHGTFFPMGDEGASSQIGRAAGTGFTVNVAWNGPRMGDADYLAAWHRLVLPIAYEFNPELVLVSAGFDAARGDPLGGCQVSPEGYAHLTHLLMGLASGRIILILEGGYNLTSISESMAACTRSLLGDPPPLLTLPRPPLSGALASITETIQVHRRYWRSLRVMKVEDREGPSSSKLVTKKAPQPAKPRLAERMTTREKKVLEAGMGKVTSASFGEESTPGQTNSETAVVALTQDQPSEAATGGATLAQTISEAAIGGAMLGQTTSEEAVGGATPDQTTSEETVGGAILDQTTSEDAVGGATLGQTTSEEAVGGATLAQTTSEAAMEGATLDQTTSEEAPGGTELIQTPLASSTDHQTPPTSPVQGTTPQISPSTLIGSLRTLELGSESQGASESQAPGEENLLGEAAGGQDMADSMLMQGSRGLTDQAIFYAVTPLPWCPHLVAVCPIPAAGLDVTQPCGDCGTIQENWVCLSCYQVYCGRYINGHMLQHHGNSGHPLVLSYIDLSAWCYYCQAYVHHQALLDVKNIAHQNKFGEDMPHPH
The series can be described thus: Inhibition of recombinant N-terminal GST-tagged human HDAC6 (1 to 1215 residues) expressed in Baculovirus infected insect cells using RHKK-Ac as substrate by fluorimetric assay.

The species entered for series [6] is Homo sapiens. The series can be described thus: Selectivity ratio of IC50 for human HDAC1 to IC50 for human HDAC6.
Series [7] deals with T3, Protein deacetylase HDAC6. The series can be described thus: Inhibition of human HDAC6 using (Z-(Ac)Lys-AMC) as substrate after 90 mins by fluorescence analysis.
For series [8], the species on record is Homo sapiens. Briefly: Selectivity ratio of IC50 for human recombinant full length C-terminal His-tagged HDAC3 (1 to 428 residues)/N-terminal GST-tagged NCOR2 (395 to 489 residues) to IC50 for recombinant N-terminal GST-tagged human HDAC6 (1 to 1215 residues).
The species entered for series [9] is Homo sapiens. Briefly: Selectivity ratio of IC50 for recombinant full length C-terminal FLAG/His-tagged human HDAC1 (1 to 482 residues) to IC50 for recombinant N-terminal GST-tagged human HDAC6 (1 to 1215 residues).
The next series concerns Danio rerio. The series can be described thus: Antiangiogenic activity in zebrafish embryo assessed as effect on blood vessel development at 10 uM administered from 24 to 50 hrs post fertilization for 24 hrs and measured after 72 hrs by alkaline phosphatase assay. The class given is functional, organism-based. The method, boiled down: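 Zebrafish embryos exposed at 10 µM from 24–50 hpf alongside vehicle-only controls; at 72 hpf embryos stained with alkaline phosphatase to visualise blood vessels.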

Sequence of Histone deacetylase 3/Nuclear receptor corepressor 2 (HDAC3/NCoR2) (O15379 whole entry): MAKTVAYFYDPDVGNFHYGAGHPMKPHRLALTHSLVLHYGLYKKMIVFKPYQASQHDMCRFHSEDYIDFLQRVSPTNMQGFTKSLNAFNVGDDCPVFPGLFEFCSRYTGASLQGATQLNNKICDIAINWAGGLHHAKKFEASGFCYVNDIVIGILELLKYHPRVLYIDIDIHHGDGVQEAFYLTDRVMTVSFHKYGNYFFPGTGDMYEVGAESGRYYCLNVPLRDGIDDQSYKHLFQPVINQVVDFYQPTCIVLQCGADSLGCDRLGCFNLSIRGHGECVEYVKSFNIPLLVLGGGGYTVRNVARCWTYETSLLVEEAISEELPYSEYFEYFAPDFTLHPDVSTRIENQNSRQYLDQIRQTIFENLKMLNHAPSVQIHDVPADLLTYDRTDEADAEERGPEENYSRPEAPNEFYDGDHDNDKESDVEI
Sequence of Histone deacetylase 3/Nuclear receptor corepressor 2 (HDAC3/NCoR2) (Q9Y618 whole entry, further chain): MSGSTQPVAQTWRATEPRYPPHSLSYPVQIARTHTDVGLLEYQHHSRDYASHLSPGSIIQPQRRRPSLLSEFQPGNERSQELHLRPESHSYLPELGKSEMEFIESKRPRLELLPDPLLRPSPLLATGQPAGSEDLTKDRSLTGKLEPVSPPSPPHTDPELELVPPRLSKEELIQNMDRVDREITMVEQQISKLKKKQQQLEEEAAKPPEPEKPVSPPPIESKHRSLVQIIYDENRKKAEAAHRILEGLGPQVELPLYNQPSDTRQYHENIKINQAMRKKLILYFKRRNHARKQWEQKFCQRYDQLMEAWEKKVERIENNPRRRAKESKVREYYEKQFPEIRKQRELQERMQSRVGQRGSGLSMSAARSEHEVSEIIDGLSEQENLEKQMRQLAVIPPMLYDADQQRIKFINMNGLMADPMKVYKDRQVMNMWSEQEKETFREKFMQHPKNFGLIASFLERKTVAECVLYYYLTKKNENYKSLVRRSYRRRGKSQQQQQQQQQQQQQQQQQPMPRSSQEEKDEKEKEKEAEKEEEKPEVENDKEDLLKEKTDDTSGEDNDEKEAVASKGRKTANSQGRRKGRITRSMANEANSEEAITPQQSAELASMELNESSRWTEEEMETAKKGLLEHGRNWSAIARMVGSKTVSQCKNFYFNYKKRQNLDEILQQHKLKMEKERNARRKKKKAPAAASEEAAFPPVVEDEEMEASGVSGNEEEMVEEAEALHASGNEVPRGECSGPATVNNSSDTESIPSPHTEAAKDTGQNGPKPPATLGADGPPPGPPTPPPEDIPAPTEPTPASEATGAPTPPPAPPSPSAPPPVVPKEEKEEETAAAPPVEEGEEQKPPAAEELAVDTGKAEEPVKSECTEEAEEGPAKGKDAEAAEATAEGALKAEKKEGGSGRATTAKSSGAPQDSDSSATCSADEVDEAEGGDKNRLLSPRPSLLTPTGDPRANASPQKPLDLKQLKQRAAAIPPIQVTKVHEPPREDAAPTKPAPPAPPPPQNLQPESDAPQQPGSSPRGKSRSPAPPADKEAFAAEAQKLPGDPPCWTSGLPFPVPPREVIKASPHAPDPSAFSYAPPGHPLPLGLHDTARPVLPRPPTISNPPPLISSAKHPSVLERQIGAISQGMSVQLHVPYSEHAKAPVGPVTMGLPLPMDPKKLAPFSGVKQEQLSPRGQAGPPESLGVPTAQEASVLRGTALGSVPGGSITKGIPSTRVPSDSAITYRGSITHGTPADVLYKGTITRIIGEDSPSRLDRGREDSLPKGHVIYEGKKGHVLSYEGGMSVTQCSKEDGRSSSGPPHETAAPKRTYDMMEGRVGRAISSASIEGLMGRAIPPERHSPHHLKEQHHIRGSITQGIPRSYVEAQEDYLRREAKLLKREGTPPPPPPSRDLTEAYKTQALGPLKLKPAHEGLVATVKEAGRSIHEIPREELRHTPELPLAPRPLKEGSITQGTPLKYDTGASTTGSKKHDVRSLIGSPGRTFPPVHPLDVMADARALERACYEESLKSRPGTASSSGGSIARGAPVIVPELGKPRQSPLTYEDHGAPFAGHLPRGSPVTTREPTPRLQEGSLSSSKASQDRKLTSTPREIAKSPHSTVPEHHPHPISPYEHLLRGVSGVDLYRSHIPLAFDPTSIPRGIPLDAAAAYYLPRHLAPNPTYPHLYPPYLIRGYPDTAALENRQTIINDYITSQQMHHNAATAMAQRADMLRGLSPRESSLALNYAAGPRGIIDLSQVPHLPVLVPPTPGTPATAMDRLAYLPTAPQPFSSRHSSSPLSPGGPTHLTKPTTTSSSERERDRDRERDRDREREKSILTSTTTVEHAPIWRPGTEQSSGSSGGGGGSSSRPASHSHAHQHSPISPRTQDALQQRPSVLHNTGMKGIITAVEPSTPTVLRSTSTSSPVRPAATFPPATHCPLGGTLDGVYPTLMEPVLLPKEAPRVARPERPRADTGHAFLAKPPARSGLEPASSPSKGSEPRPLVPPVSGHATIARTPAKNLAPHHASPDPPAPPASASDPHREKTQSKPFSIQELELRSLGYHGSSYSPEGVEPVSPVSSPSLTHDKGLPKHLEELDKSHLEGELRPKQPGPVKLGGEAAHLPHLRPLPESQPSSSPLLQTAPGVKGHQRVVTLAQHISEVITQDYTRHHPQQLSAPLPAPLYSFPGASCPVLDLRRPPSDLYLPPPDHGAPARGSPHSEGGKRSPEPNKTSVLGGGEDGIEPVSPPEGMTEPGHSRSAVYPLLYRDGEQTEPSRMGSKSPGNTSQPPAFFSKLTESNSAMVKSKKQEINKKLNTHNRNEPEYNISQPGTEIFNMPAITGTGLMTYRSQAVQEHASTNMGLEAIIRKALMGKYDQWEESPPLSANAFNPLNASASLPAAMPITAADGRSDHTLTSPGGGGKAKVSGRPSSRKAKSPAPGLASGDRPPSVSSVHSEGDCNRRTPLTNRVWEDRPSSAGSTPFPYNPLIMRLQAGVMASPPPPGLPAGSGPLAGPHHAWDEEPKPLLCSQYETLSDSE
Sequence of Histone deacetylase 1 (Q13547 whole entry, the tested form may be a part): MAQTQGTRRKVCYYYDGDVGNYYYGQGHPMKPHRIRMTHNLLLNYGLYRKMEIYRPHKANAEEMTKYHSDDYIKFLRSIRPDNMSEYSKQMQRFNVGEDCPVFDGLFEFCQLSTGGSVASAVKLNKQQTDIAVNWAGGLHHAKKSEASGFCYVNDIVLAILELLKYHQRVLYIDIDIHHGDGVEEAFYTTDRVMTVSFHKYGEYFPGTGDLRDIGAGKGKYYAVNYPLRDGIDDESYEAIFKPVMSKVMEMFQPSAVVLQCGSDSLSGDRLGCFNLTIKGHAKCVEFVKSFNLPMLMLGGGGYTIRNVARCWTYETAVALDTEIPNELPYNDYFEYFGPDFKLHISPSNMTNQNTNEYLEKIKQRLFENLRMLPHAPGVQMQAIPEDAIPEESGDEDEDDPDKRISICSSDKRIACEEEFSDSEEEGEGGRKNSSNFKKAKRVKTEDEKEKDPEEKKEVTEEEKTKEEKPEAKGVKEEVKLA

Broadly, the IC50 is the concentration that gives 50% inhibition. For the compound `Nc1ccccc1NC(=O)CCCCCN1C(=O)c2cccc3c(N4CCOCC4)ccc(c23)C1=O`, the Drug uptake result in series [1], in series [2] and in [4] was “Active” throughout. Further, the IC50 at Histone deacetylase 11 was 8120 nM; at Histone deacetylase 1, 430 nM; in [3] it was 290 nM; at Histone deacetylase 8, greater than 10000 nM; with Kasumi 1 it was 640 nM; in series [5], greater than 10000 nM.

`O=C(NO)c1ccc(CNC(=O)c2cc(Cn3c4ccccc4c4ccccc43)on2)cc1`: the Ratio IC50 in the series listed under Homo sapiens [6] came out at 490. The concentration for half-maximal inhibition (IC50) in [7] amounted to 0.61 nM.

On to `O=C(CCCCCN1C(=O)c2cccc3c(Nc4ccccc4)ccc(c23)C1=O)NO`, for which the IC50 on Histone deacetylase 11 came out at 190 nM; at Histone deacetylase 1, 2380 nM; in [3], 470 nM; at Histone deacetylase 8, 4090 nM; in the series with Kasumi 1, 280 nM; in series [5], 13 nM. Moreover, the Ratio IC50 in the series listed under Homo sapiens [8] is 36; in the series listed under Homo sapiens [9], 183.

Turning to `Nc1ccccc1NC(=O)CCCCCN1C(=O)c2cccc3cccc(c23)C1=O`, the half-maximal inhibitory concentration (IC50) at Histone deacetylase 11 is 9350 nM; at Histone deacetylase 1 it was 740 nM; in series [3], 200 nM; on Histone deacetylase 8, greater than 10000 nM; in the series on Kasumi 1 it was 1090 nM; in [5] it was greater than 10000 nM.

Turning to `CC(/C=C/C(=O)NO)=C\[C@@H](C)C(=O)c1ccc(N(C)C)cc1`, in the series on Danio rerio, the result was Active.

With `O=C(CCCCCN1C(=O)c2cccc3c([N+](=O)[O-])ccc(c23)C1=O)NO`, the IC50 was determined as 1020 nM at Histone deacetylase 11; 630 nM at Histone deacetylase 1; 1620 nM in series [3]; 620 nM at Histone deacetylase 8; 570 nM with Kasumi 1; 5.7 nM in series [5]. Also, the values for the Ratio IC50 in the series filed under Homo sapiens [8] and in the series listed under Homo sapiens [9] were 284 and 111, respectively.

With `O=C(CCCCCN1C(=O)c2cccc3cccc(c23)C1=O)NO`, the result in the series with Danio rerio was Active. This compound yielded a concentration for half-maximal inhibition (IC50) in the series with Kasumi 1 of 490 nM.

For `O=C(CCCCCN1C(=O)c2cccc3c(N4CCOCC4)ccc(c23)C1=O)NO`, the IC50 at Histone deacetylase 11 was 290 nM; on Histone deacetylase 1 it was 1430 nM; in [3] it was 320 nM; in series [7], 12 nM; at Histone deacetylase 8, 1810 nM; in the series with Kasumi 1 it was 290 nM. In addition, in [5], the concentration for half-maximal inhibition (IC50) worked out at 12 nM. Moreover, the figures for the Ratio IC50 in the series filed under Homo sapiens [8], in the series listed under Homo sapiens [9] and in the series filed under Homo sapiens [6] were 27, 119 and 120, respectively.

As to `CN(Cc1ccccc1)c1ccc2c3c(cccc13)C(=O)N(CCCCCC(=O)NO)C2=O`, the 50% inhibitory concentration (IC50) was found to be 1220 nM at Histone deacetylase 11; 2380 nM on Histone deacetylase 1; 700 nM in [3]; 1400 nM on Histone deacetylase 8; 810 nM with Kasumi 1; 9.7 nM in series [5]. For the same compound, the values for the Ratio IC50 in the series listed under Homo sapiens [8] and in the series listed under Homo sapiens [9] were 72 and 245, respectively.

Consider `O=C(CCCCCN1C(=O)c2cccc3c(Nc4cccc(F)c4)ccc(c23)C1=O)NO`, for which the half-inhibitory concentration (IC50) at Histone deacetylase 11 was found to be 210 nM; at Histone deacetylase 1, 3060 nM; in series [3], 550 nM; at Histone deacetylase 8, 4070 nM; with Kasumi 1, 320 nM; in [5] it was 14 nM. Further, the Ratio IC50 in the series listed under Homo sapiens [8] was found to be 39; in the series filed under Homo sapiens [9], 219.
